Laboratory results reported in ChEMBL document CHEMBL4689842, “EUbOPEN Chemogenomics Library wave 1” (2021).

Tests used:
Assay type in all cases: toxicity, cell-based
[1] = tested on: HEK-293T; experiment: Incucyte cell viability with HEK293T; conditions: human, 10 µM, compound concentration 10 uM; also: filed as whole numbers so only -1 and 0 and 1 occur
[2] = tested on: Fibroblast; experiment: Multiplex assay against human fibroblast
How it was run: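 Compound was added to live cells that had been stained at seeding with Hoechst33342, BioTracker Green Microtubule Cytoskeleton Dye, MitoTracker Red and Annexin V Alexa Fluor 680, and imaging followed on a CQ1 microscope at 37°C and 5% CO2. CellPathfinder machine-learning gating divided cells into Hoechst high-intensity objects or normal cells, normal cells into healthy, pyknosed or fragmented nuclei, and pyknosed cells into mitotic or apoptotic. Tubulin, mitochondrial-mass and membrane-permeability phenotypes are per cents of healthy-nucleus cells.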

[3] = tested on: U2OS; experiment: Incucyte cell viability with U2OS; conditions: human, 10 µM, compound concentration 10 uM; also: filed as whole numbers so only -1 and 0 and 1 occur
[4] = tested on: Fibroblast; experiment: Incucyte cell viability with human fibroblast; conditions: 10 µM, compound concentration 10 uM; also: filed as whole numbers so only -1 and 0 and 1 occur
[5] = 0 h, replicate number 1, timepoint 0 hours
[6] = 6 h, replicate number 1, timepoint 6 hours
[7] = 12 h, replicate number 1, timepoint 12 hours
[8] = 18 h, replicate number 1, timepoint 18 hours
[9] = 24 h, replicate number 1, timepoint 24 hours
[10] = 12 h, 1 µM, compound concentration 1 uM, replicate 1
[11] = 12 h, 1 µM, compound concentration 1 uM, replicate 2
[12] = 12 h, 10 µM, compound concentration 10 uM, replicate 1
[13] = 12 h, 10 µM, compound concentration 10 uM, replicate 2
[14] = 24 h, 1 µM, compound concentration 1 uM, replicate 1
[15] = 24 h, 1 µM, compound concentration 1 uM, replicate 2
[16] = 24 h, 10 µM, compound concentration 10 uM, replicate 1
[17] = 24 h, 10 µM, compound concentration 10 uM, replicate 2
[18] = 24 h, replicate number 2, timepoint 24 hours

With `Cc1c(Nc2ccc(S(=O)(=O)N3CCN(C)CC3)cc2F)nc2ccc(Nc3cnn(C4CC4)c3)cn2c1=O` the “Growth Rate” value [1, 5] was 1, the “Growth Rate” value [1, 6] was 0 and the “Growth Rate” value [1, 7] was 0. The “Growth Rate” value [1, 8] was 0, the “Growth Rate” value [1, 9] was 0 and the “Population Apoptotic (%)” value [2, 10] was 64%. For the same compound, the “Population Fragmented Nuclei (%)” value [2, 10] was 30%, the “Population Healthy Nuclei (%)” value [2, 10] was 50% and the “Population Hoechst High Intensity Objects (%)” value [2, 10] was 12%. The “Population Membrane Permeable-Phenotype (%)” value [2, 10] was 31%, the “Population Mitochondria Different-Phenotype (%)” value [2, 10] was 6% and the “Population Mitotic Cells (%)” value [2, 10] was 35%. For the same compound, the “Population Normal (%)” value [2, 10] was 87%, the “Population Pyknosed Nuclei (%)” value [2, 10] was 19% and the “Population Tubulin-Different-Phenotype (%)” value [2, 10] was 43%. The “Total Cell Count” value [2, 10] was 263, the “Population Apoptotic (%)” value [2, 11] was 80% and the “Population Fragmented Nuclei (%)” value [2, 11] was 62%. The “Population Healthy Nuclei (%)” value [2, 11] was 24%, the “Population Hoechst High Intensity Objects (%)” value [2, 11] was 40% and the “Population Membrane Permeable-Phenotype (%)” value [2, 11] was 55%. For the same compound, the “Population Mitochondria Different-Phenotype (%)” value [2, 11] was 11%, the “Population Mitotic Cells (%)” value [2, 11] was 20% and the “Population Normal (%)” value [2, 11] was 59%. The “Population Pyknosed Nuclei (%)” value [2, 11] was 13%, the “Population Tubulin-Different-Phenotype (%)” value [2, 11] was 66% and the “Total Cell Count” value [2, 11] was 62. For the same compound, the “Population Apoptotic (%)” value [2, 12] was 79%, the “Population Fragmented Nuclei (%)” value [2, 12] was 27% and the “Population Healthy Nuclei (%)” value [2, 12] was 58%. For the same compound, the “Population Hoechst High Intensity Objects (%)” value [2, 12] was 12%, the “Population Membrane Permeable-Phenotype (%)” value [2, 12] was 7% and the “Population Mitochondria Different-Phenotype (%)” value [2, 12] was 1%. For the same compound, the “Population Mitotic Cells (%)” value [2, 12] was 20%, the “Population Normal (%)” value [2, 12] was 87% and the “Population Pyknosed Nuclei (%)” value [2, 12] was 13%. The “Population Tubulin-Different-Phenotype (%)” value [2, 12] was 2%, the “Total Cell Count” value [2, 12] was 288 and the “Population Apoptotic (%)” value [2, 13] was 50%. For the same compound, the “Population Fragmented Nuclei (%)” value [2, 13] was 55%, the “Population Healthy Nuclei (%)” value [2, 13] was 40% and the “Population Hoechst High Intensity Objects (%)” value [2, 13] was 27%. The “Population Membrane Permeable-Phenotype (%)” value [2, 13] was 9%, the “Population Mitochondria Different-Phenotype (%)” value [2, 13] was 0% and the “Population Mitotic Cells (%)” value [2, 13] was 50%. For the same compound, the “Population Normal (%)” value [2, 13] was 72%, the “Population Pyknosed Nuclei (%)” value [2, 13] was 3% and the “Population Tubulin-Different-Phenotype (%)” value [2, 13] was 19%. For the same compound, the “Total Cell Count” value [2, 13] was 72, the “Population Apoptotic (%)” value [2, 14] was 72% and the “Population Fragmented Nuclei (%)” value [2, 14] was 30%. For the same compound, the “Population Healthy Nuclei (%)” value [2, 14] was 53%, the “Population Hoechst High Intensity Objects (%)” value [2, 14] was 12% and the “Population Membrane Permeable-Phenotype (%)” value [2, 14] was 14%. For the same compound, the “Population Mitochondria Different-Phenotype (%)” value [2, 14] was 1%, the “Population Mitotic Cells (%)” value [2, 14] was 27% and the “Population Normal (%)” value [2, 14] was 87%. For the same compound, the “Population Pyknosed Nuclei (%)” value [2, 14] was 16%, the “Population Tubulin-Different-Phenotype (%)” value [2, 14] was 38% and the “Total Cell Count” value [2, 14] was 257. For the same compound, the “Population Apoptotic (%)” value [2, 15] was 100%, the “Population Fragmented Nuclei (%)” value [2, 15] was 57% and the “Population Healthy Nuclei (%)” value [2, 15] was 31%. For the same compound, the “Population Hoechst High Intensity Objects (%)” value [2, 15] was 30%, the “Population Membrane Permeable-Phenotype (%)” value [2, 15] was 40% and the “Population Mitochondria Different-Phenotype (%)” value [2, 15] was 0%. For the same compound, the “Population Mitotic Cells (%)” value [2, 15] was 0%, the “Population Normal (%)” value [2, 15] was 69% and the “Population Pyknosed Nuclei (%)” value [2, 15] was 10%. The “Population Tubulin-Different-Phenotype (%)” value [2, 15] was 40%, the “Total Cell Count” value [2, 15] was 68 and the “Population Apoptotic (%)” value [2, 16] was 65%. For the same compound, the “Population Fragmented Nuclei (%)” value [2, 16] was 22%, the “Population Healthy Nuclei (%)” value [2, 16] was 63% and the “Population Hoechst High Intensity Objects (%)” value [2, 16] was 13%. For the same compound, the “Population Membrane Permeable-Phenotype (%)” value [2, 16] was 7%, the “Population Mitochondria Different-Phenotype (%)” value [2, 16] was 1% and the “Population Mitotic Cells (%)” value [2, 16] was 34%. For the same compound, the “Population Normal (%)” value [2, 16] was 86%, the “Population Pyknosed Nuclei (%)” value [2, 16] was 13% and the “Population Tubulin-Different-Phenotype (%)” value [2, 16] was 3%. For the same compound, the “Total Cell Count” value [2, 16] was 293, the “Population Apoptotic (%)” value [2, 17] was 0% and the “Population Fragmented Nuclei (%)” value [2, 17] was 57%. The “Population Healthy Nuclei (%)” value [2, 17] was 38%, the “Population Hoechst High Intensity Objects (%)” value [2, 17] was 21% and the “Population Membrane Permeable-Phenotype (%)” value [2, 17] was 9%. The “Population Mitochondria Different-Phenotype (%)” value [2, 17] was 4%, the “Population Mitotic Cells (%)” value [2, 17] was 100% and the “Population Normal (%)” value [2, 17] was 78%. The “Population Pyknosed Nuclei (%)” value [2, 17] was 3%, the “Population Tubulin-Different-Phenotype (%)” value [2, 17] was 0% and the “Total Cell Count” value [2, 17] was 73. The “Growth Rate” value [3, 5] was 0, the “Growth Rate” value [3, 6] was 0 and the “Growth Rate” value ([3]; 6 h, replicate number 2, timepoint 6 hours) was 1. The “Growth Rate” value [3, 7] was 0, the “Growth Rate” value ([3]; 12 h, replicate number 2, timepoint 12 hours) was 1 and the “Growth Rate” value [3, 8] was 0. For the same compound, the “Growth Rate” value ([3]; 18 h, replicate number 2, timepoint 18 hours) was 1, the “Growth Rate” value [3, 9] was 0 and the “Growth Rate” value [3, 18] was 1. For the same compound, the “Growth Rate” value ([4]; 0 h, replicate number 2, timepoint 0 hours) was 0, the “Growth Rate” value [4, 6] was 0 and the “Growth Rate” value [4, 7] was 0. The “Growth Rate” value [4, 8] was 0, the “Growth Rate” value [4, 9] was 0 and the “Growth Rate” value [4, 18] was 1.
